ChEMBL document CHEMBL3612038, “N-Alkyl/aryl-4-(3-substituted-3-phenylpropyl)piperazine-1-carbothioamide as dual-action vaginal microbicides with reverse transcriptase inhibition” (Eur J Med Chem, 2015)
Converted amounts (≈) assume the structure as drawn.

Columns and labels:
[1] = Tmax in New-Zealand rabbit at 33 mg/kg dosed through vaginal administration by LC-MS/MS method; type: ADME, organism-based, Oryctolagus cuniculus; conditions: in vivo
Outline: (§1)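 Female New Zealand rabbits received a single vaginal dose of 33 mg/kg. Drug in plasma was quantified by LC-MS/MS on a C18 column with phenacetin as internal standard. For each plasma sample (50 µL), 200 µL of internal-standard solution (200 ng/mL phenacetin in acetonitrile) was added. Samples were mixed, centrifuged at 13,000 rpm for 20 min, and the supernatant injected. The method was validated to FDA bioanalytical criteria.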

[2] = test system: Trichomonas vaginalis; assay: Anti-trichomonas activity against MTZ-resistant Trichomonas vaginalis incubated for 3 to 48 hrs by trypan blue exclusion assay; type: functional
Outline: (§2)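 Trichomonas vaginalis trophozoites (5 × 10^4/L as printed) in TYM medium; DMSO stocks (100.0 mg/mL) serially diluted in TYM to 0.1 mg/mL, DMSO/TYM vehicle controls. Anaerobic incubation at 37 °C; viability checked 3–48 h by microscopy (200×) with trypan blue exclusion. MIC = lowest concentration killing all cells within 48 h.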

[3] = Stability in simulated vaginal fluid at pH 4.2 at 200 ng/ml by LC-MS/MS method; conditions: buffer
[4] = Spermicidal activity in liquefied human semen assessed as reduction in motile spermatozoa incubated at 37 degC for 30 mins; type: functional, Sperm; conditions: for minimal effective concentration: Homo sapiens, Sperm, Semen, 0.5 h, read-out: MEC
Outline: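 Compounds dissolved in minimal DMSO, diluted with 0.85% saline to 1.0% test solution; liquefied human semen mixed 1:5 with test solution, vortexed 10 s; motile sperm scored by phase-contrast microscopy over 60 s in five fields. MEC = lowest concentration immobilizing 100% of sperm, still immotile after dilution with nutrient medium.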

[5] = Effect on Lactobacillus jensenii ATCC 25258 62G assessed as effect on microbial proliferation at 200 ug/ml incubated for 24 hrs
Outline: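 L. jensenii ATCC 25258 (strain 62G) in 6% Rogosa SL broth with 0.132% acetic acid; serial compound dilutions or vehicle in triplicate, ~1000 CFU per well, 24 h at 37 °C, humidified 5% CO2; growth read as OD610, expressed relative to control = 100.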

[6] = test system: Trichophyton mentagrophytes; assay: Antifungal activity against Trichophyton mentagrophytes incubated for 48 hrs by broth micro-dilution method; type: functional
Outline: (§3)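 Broth microdilution per NCCLS guidelines in RPMI 1640 buffered with MOPS; starting inoculum 1–5 × 10^3 CFU/mL; plates incubated at 35 °C, MIC read after 48 h.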

[7] = test system: Trichomonas vaginalis; assay: Anti-trichomonas activity against MTZ-susceptible Trichomonas vaginalis incubated for 3 to 48 hrs by trypan blue exclusion assay; type: functional; outline: as §2
[8] = test system: Trichomonas vaginalis; assay: Resistance index, ratio of MIC for MTZ-resistant Trichomonas vaginalis to MIC for MTZ-susceptible Trichomonas vaginalis; type: functional
[9] = AUC (0 to infinity) in New-Zealand rabbit at 33 mg/kg dosed through vaginal administration by LC-MS/MS method; type: ADME, organism-based, Oryctolagus cuniculus; set-up: dose 33 mg/kg, time infinity; conditions: in vivo; outline: as §1
[10] = Terminal half life in New-Zealand rabbit at 33 mg/kg dosed through vaginal administration by LC-MS/MS method; type: ADME, organism-based, Oryctolagus cuniculus; conditions: in vivo, read-out: beta t1/2 (converted); outline: as §1
[11] = test system: Cryptococcus neoformans; assay: Antifungal activity against Cryptococcus neoformans incubated for 48 hrs by broth micro-dilution method; type: functional; outline: as §3
[12] = molecular target: Human immunodeficiency virus type 1 reverse transcriptase (Human immunodeficiency virus 1) (UniProt Q72547); assay: Inhibition of HIV1 reverse transcriptase at 100 ug/ml incubated for 1 hr by ELISA method
Outline: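 Non-radioactive colorimetric ELISA: template/primer with dNTPs plus HIV-1 RT in lysis buffer ± compound (100 µg/mL), 1 h at 37 °C; RT-free buffer as negative control, nevirapine as positive control. Product captured on streptavidin plate 1 h at 37 °C, detected with anti-DIG-POD and ABTS, OD 405 nm.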

[13] = test system: Candida albicans; assay: Antifungal activity against Candida albicans incubated for 48 hrs by broth micro-dilution method; type: functional; outline: as §3
[14] = Cmax in New-Zealand rabbit at 33 mg/kg dosed through vaginal administration by LC-MS/MS method; type: ADME, organism-based, Oryctolagus cuniculus; set-up: dose 33 mg/kg; conditions: in vivo; outline: as §1
[15] = test system: HeLa; assay: Cytotoxicity against human HeLa cells assessed as reduction in cell viability at 200 ug/ml incubated for 24 hrs by MTT assay; type: cell-based
Outline: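 HeLa cells seeded at 5 × 10^4 per well, exposed 24 h to compound dilutions in culture medium or vehicle control; MTT (5 mg/mL in pH 7.4 buffer) added, formazan dissolved in DMSO, absorbance read at 540 nm.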

[16] = test system: Sporothrix schenckii; assay: Antifungal activity against Sporothrix schenckii incubated for 48 hrs by broth micro-dilution method; type: functional; outline: as §3
[17] = test system: Candida parapsilosis; assay: Antifungal activity against Candida parapsilosis ATCC 22019 incubated for 48 hrs by broth micro-dilution method; type: functional; conditions: Lodderomyces parapsilosis, ATCC 22019, 48 h; outline: as §3
[18] = test system: Aspergillus fumigatus; assay: Antifungal activity against Aspergillus fumigatus incubated for 48 hrs by broth micro-dilution method; type: functional; outline: as §3
[19] = test system: Oryctolagus cuniculus; assay: Drug level in plasma of New-Zealand rabbit at 33 mg/kg dosed through vaginal administration by LC-MS/MS method; type: ADME, organism-based; conditions: in vivo, other; outline: as §1
[20] = test system: Oryctolagus cuniculus; assay: Apparent […] volume of distribution in New-Zealand rabbit at 33 mg/kg dosed through vaginal administration by LC-MS/MS method; type: ADME, organism-based; conditions: in vivo; outline: as §1

SMILES | Tmax [1] [h] | MIC [2] [µM] | Stability [3] [h] | MEC [4] [%] | minimal effective concentration [4] [µM] | MIC [6] [µM] | MIC [7] [µM] | AUC(0-inf) [9] [ng·h/mL] | half-life [10] [h] | MIC [11] [µM] | MIC [13] [µM] | Cmax [14] [ng/mL] | MIC [16] [µM] | MIC [17] [µM] | MIC [18] [µM] | Drug uptake [19] | further results
CCCCNC(=S)N1CCN(CCC(=O)c2ccccc2)CC1 | 0.75 | 188 (≈ 62.6 µg/mL) | > 1 | 0.01 | 300 | 9.34 (≈ 3.11 µg/mL) | 46.7 (≈ 15.6 µg/mL) | 14.7 | 4.67 | 9.34 (≈ 3.11 µg/mL) | 74.8 (≈ 24.9 µg/mL) | 4.43 | > 81.2 | > 81.2 | > 81.2 | Not Active | Activity [5]: Non-toxic; Ratio [8]: 4; inhibition [12]: 72.3%; Activity [15]: Non-toxic
CCCCCCCCCc1ccc(OCCOCCOCCOCCOCCOCCOCCOCCOCCO)cc1 [NONOXYNOL 9] | 1 | 122 (≈ 75.1 µg/mL) | > 1 | 0.05 | 810 | > 81.2 | 81.2 (≈ 50.1 µg/mL) | 12.9 | 1.59 | > 81.2 | > 81.2 | 3.66 | > 81.2 | > 81.2 | > 81.2 | Not Active | Vd/F [20]: 7931.32 L/kg
